Source: ChEMBL document CHEMBL5360630, “Macrocyclic Peptidomimetic Plasmepsin X Inhibitors with Potent In Vitro and In Vivo Antimalarial Activity” (J Med Chem, 2023)
Calls of active or inactive are those of the source. The calls are words filed in the database; no cut-off is given here.

Key:
[1] = Toxicity in NMRI mouse assessed as drug tolerance at 50 mg/kg, po measured upto 24 hrs by UP-LCMS analysis; type: organism-based; settings: in vivo
In short: (§1)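 Female NMRI mice (10–12 weeks, 29–32 g), acclimatized 1 week, given a single peroral bolus of 50 mg/kg (10 mL/kg). Toxicity signs scored on a 0–6 scale at 0–2, 5, 10, 15, 30, 60, 120, 240 min and 24 h after dosing.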

[2] = Toxicity in NMRI mouse assessed as adverse effect at 50 mg/kg, po measured upto 24 hrs by UP-LCMS analysis; type: organism-based; settings: in vivo; in short: as §1
Plasmodium falciparum [3] = test: Antiplasmodial activity against Plasmodium falciparum infected in NSG mouse model assessed as accumulation of circulating mature schizonts at 40 mg/kg, po measured after 3 days by giemsa staining based flow cytometry analysis; type: functional, organism-based; settings: time 3.0 day
In short: (§2)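 Female NSG mice (22–28 g) engrafted with human erythrocytes by daily i.p./i.v. injection; once >40% circulating human RBCs, infected i.v. with P. falciparum Pf3D7 0087/N9. Oral gavage (10 mL/kg) from ~1.3% parasitemia (Day 1); 40 mg/kg QD, BID or TID for 4 days. Parasitemia in tail blood by flow cytometry (TER-119-PE, SYTO-16) and Giemsa smears; stage distribution examined on day 3.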

Plasmodium falciparum [4] = test: Antiplasmodial activity against Plasmodium falciparum infected in PfalcHy mouse assessed as reduction in blood parasitemia level administered orally; type: functional, organism-based; settings: dose 40.0 mg/kg, route po; in short: as §2

For `CCCN1CCCCCc2cccc(c2)C[C@@H]([C@H](O)CNC(C)(C)c2cccc(OC)c2)NC(=O)c2cccc(c2)C1=O`, the Activity [1] was “Non-Toxic”, the Activity [2] was “Non-Toxic” and the Activity (Plasmodium falciparum [3]) was “Active”. The Activity (Plasmodium falciparum [4]) was “Dose-Dependent Effect”.
